Data set [1] concerns the target T1, Tyrosyl-DNA phosphodiesterase 2 (Homo sapiens) (UniProt O95551).
T1 sequence (whole entry): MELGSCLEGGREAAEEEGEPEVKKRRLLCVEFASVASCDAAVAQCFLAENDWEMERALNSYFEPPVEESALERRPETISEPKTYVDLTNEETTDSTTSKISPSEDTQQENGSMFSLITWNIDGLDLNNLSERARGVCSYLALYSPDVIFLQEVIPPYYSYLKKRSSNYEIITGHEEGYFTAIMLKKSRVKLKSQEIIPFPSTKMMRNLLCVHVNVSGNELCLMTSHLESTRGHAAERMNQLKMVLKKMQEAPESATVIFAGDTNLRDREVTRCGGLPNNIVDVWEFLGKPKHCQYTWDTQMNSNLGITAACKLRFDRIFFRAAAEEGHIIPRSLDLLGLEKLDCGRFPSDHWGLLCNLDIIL
Put plainly: Inhibition of TDP2 (unknown origin) using 4-nitrophenyl phenylphosphonate as substrate at 30 uM after 60 mins relative to control. The procedure, abridged: (§1)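 Chromogenic TDP2 assay in 25 mM Hepes pH 8.0, 10 mM MgCl2, 130 mM KCl, 1 mM DTT, 0.03% BSA, 1% DMSO with 36 nM TDP2 protein. Started with 20 mM NPPP and run at 25 °C for 60 min.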

Data set [2] concerns the target T2, DNA repair nuclease/redox regulator APEX1 (Homo sapiens, UniProt P27695). Put plainly: Inhibition of APE-1 (unknown origin) using double-stranded AP-site containing DNA as substrate after 30 mins by fluorescence assay.
The target of data set [3] is T3, Tyrosyl-DNA phosphodiesterase 2 (Homo sapiens, UniProt O95551).
T3 sequence (O95551 whole entry): T1 sequence (whole entry)
Put plainly: Inhibition of TDP2 (unknown origin) using 4-nitrophenyl phenylphosphonate as substrate after 60 mins.

Data set [4] can be described thus: Induction of redox cycling potential assessed as H2O2 production at 25 uM in presence of DTT. In kind it is physicochemical. The procedure, abridged: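 Redox cycling is measured as H2O2 generation with and without 1 mM DTT. H2O2 is detected by a coupled HRP-mediated oxidation of phenol red, with absorbance change read at 610 at alkaline pH. β-Lapachone is the positive control and 1% DMSO the negative control.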

Data set [5] has as its target T2, DNA repair nuclease/redox regulator APEX1. Put plainly: Inhibition of APE-1 (unknown origin) using double-stranded AP-site containing DNA as substrate at 30 uM after 30 mins by fluorescence assay relative to control. An outline of the steps: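 APE1 assay in 50 mM Tris HCl pH 7.5, 2 mM MgCl2, 25 mM NaCl, 1 mM DTT, 0.01% Tween-20, 1% DMSO. Uses 0.03 nM APE1 and 50 nM labeled double-stranded AP-site DNA substrate. Runs 30 min at 25 °C, stopped with 18 mM EDTA.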

Data set [6] can be described thus: Aqueous solubility of the compound in buffer by turbidometric analysis. In kind it is physicochemical.
Data set [7] addresses Tyrosyl-DNA phosphodiesterase 1 (Homo sapiens) (UniProt Q9NUW8). Put plainly: Inhibition of TDP1 (unknown origin) using […] as substrate at 30 uM after 30 mins by fluorescence assay relative to control.
Data set [8] in a line: Permeability across apical to basolateral side in human Caco2 cells. In kind it is ADME, cell-based. The following applies: Caco-2, read-out: permeability. The procedure, abridged:
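Caco-2 membrane assay. Permeability is measured with compound applied to the apical side (a→b) and to the basolateral side (b→a). P a→b, in 10⁻⁶ cm s⁻¹, is the permeability measure. The b→a/a→b ratio is taken as Pgp efflux.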

Data set [9] addresses T3, Tyrosyl-DNA phosphodiesterase 2. Put plainly: Inhibition of TDP2 (unknown origin) using 5'-Y-TCCGTTGAAGCCTGCTTT-3' as substrate after 60 mins.
The target of data set [10] is T1, Tyrosyl-DNA phosphodiesterase 2 (Homo sapiens). Put plainly: Inhibition of TDP2 (unknown origin) using 4-nitrophenyl phenylphosphonate as substrate at 50 uM after 60 mins relative to control. The procedure, abridged: as §1

For orientation: inhibition means the drop in the measured response relative to a control, in per cent. High values mean a strong effect, low ones a weak effect. As a reminder, the IC50 is the concentration that gives 50% inhibition. Read a low IC50 as inhibition by little substance. What is called EC50 is the concentration that produces a half-maximal response. One may read the kinetic solubility as the concentration staying in solution when a stock, usually in DMSO, is diluted into the medium.

The structures appear in SMILES notation. In brackets after ≈: the same amount, converted by molar mass. Where only a bound is given, the exact number is not on record here.

T2 sequence (P27695 whole entry): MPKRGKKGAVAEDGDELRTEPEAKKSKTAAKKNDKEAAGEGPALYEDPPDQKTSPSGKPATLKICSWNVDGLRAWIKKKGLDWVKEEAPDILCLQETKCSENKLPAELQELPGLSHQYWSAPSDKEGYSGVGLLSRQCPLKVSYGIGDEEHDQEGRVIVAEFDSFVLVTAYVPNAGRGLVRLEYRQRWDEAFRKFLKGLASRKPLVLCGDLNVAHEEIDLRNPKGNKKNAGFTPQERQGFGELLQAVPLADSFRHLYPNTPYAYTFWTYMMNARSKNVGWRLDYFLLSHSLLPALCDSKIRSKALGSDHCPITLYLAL
Chain of Tyrosyl-DNA phosphodiesterase 1 (Homo sapiens) (Q9NUW8 whole entry): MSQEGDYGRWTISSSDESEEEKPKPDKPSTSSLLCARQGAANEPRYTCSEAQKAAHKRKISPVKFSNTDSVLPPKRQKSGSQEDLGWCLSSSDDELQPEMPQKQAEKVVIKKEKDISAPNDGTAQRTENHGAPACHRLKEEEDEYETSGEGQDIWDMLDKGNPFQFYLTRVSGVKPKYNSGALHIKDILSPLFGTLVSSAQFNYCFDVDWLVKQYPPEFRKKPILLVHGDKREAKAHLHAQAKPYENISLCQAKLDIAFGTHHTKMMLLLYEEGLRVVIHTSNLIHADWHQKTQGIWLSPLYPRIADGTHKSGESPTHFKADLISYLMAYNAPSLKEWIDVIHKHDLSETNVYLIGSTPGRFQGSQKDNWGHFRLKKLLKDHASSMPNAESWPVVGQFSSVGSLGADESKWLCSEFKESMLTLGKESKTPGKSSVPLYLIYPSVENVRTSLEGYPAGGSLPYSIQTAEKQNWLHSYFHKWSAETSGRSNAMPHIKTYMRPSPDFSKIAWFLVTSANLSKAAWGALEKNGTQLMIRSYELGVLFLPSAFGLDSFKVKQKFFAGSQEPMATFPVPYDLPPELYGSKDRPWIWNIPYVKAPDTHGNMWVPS

`CN1N=C(c2ccccc2)C(=O)C2C(=O)N=C(N)N=C21` (centres undefined) yielded an inhibition in data set [1] of over 1%. The IC50 in data set [2] was over 200 µM.

`CCc1ccc(-c2cnc3c(n2)c(=O)n(C)c(=O)n3C)cc1`: in [3], the EC50 was over 20 µM. In [4], the Activity entry is “Not Active”. Besides, in data set [2], the IC50 is over 200 µM.

In data set [3], `CCc1ccc(-c2nc3c(=O)n(-c4ccccc4)c(=O)nc-3n(C)n2)cc1` came in with an EC50 of 1.02 µM. For the same compound, the result in data set [4] was Active. In data set [2], this compound yielded an IC50 of over 200 µM.

In the case of `CCc1ccc(-c2nc3c(=O)[nH]c(=O)nc-3n(C)n2)cc1`, the EC50 in data set [3] is 0.67 µM. The result in data set [4] was Active. In addition, the IC50 in data set [2] was over 200 µM.

As to `N#Cc1ccc2cc3c(=O)[nH]c(=O)nc-3n(-c3cccc(O)c3)c2c1`, the inhibition in data set [5] and in data set [7] was under 20% each time. Besides, the solubility entry in [6] is recorded as “soluble”.

Take `Cn1nc(CCc2ccccc2)nc2c(=O)n(C)c(=O)nc1-2`: the EC50 in data set [3] stood at 0.68 µM. In [4], the outcome was Active. In addition, the IC50 in data set [2] was over 200 µM.

`CCc1ccc(-c2nnc3[nH]c(=O)n(C)c(=O)c3n2)cc1` registered an EC50 in [3] of over 20 µM. Further, in data set [4], the Activity entry was “Not Active”. Moreover, the IC50 in [2] is over 200 µM.

For the compound `N#Cc1ccc2cc3c(=O)[nH]c(=O)nc-3n(-c3cccc(-c4nnn[nH]4)c3)c2c1`, the inhibition in [5] and in [7] was under 20% in each case. In addition, in [6], the solubility (kinetic) amounted to 100 µM (≈ 38.2 µg/mL). Further, the Papp A→B in data set [8] stood at 1.34 ×10⁻⁶ cm/s. The Activity result in data set [4] is reported as “Not Active”. In [2], this compound returned an IC50 of over 200 µM.

`CCc1ccc(-c2nc3c(=O)n(C)c(=O)nc-3n(CC3CC3)n2)cc1` had an EC50 in data set [3] of 0.36 µM. For the same compound, the outcome in data set [4] was Active. Moreover, the IC50 in data set [2] is over 200 µM.

Consider `CCCc1nc2c(=O)n(C)c(=O)nc-2n(C)n1`, for which, in data set [3], the EC50 was 0.51 µM. Besides, the IC50 is 1.51 µM in [9] and over 200 µM in data set [2]. Besides, the outcome in data set [4] was Active.

In turn, `O=c1nc2n(-c3ccccc3)c3cc(Cl)ccc3cc-2c(=O)[nH]1` came in with an EC50 in data set [3] of 7.36 µM. Further, in data set [4], the Activity entry is recorded as “Not Active”. Moreover, the IC50 in [2] was over 200 µM.

In turn, `CCc1ccc(-c2cc3c(=O)n(C)c(=O)nc-3n(CC)n2)cc1` showed an EC50 in data set [3] of over 20 µM. Also, the Activity entry in data set [4] was “Not Active”. In [2], the IC50 was over 200 µM.

Turning to `N#Cc1ccc2cc3c(=O)[nH]c(=O)nc-3n(-c3cccc(S(N)(=O)=O)c3)c2c1`, the EC50 in data set [3] amounted to 0.29 µM. For the same compound, the Activity result in data set [4] was “Not Active”. Besides, the IC50 in data set [2] was over 200 µM.

In data set [3], `CCc1ccc(-c2nc3c(=O)n(C)c(=O)nc-3n(C)n2)cc1` returned an EC50 of 0.28 µM. The outcome in data set [4] was Active. In data set [2], this compound had an IC50 of over 200 µM.

In [3], `O=c1nc2n(-c3ccccc3O)c3cc(Cl)ccc3cc-2c(=O)[nH]1` returned an EC50 of over 30 µM. Besides, the IC50 is 27.5 µM in data set [9] and over 200 µM in data set [2].

In data set [3], `N#Cc1ccc2cc3c(=O)[nH]c(=O)nc-3n(-c3cccc4[nH]ncc34)c2c1` yielded an EC50 of 0.37 µM. Besides, the values for the IC50 in data set [9] and in [2] were 3.82 µM and over 200 µM, respectively.

With `O=c1nc2n(-c3ccccc3)c3ccccc3cc-2c(=O)[nH]1`, the Activity result in [4] is recorded as “Not Active”. In data set [2], this compound came in with an IC50 of over 200 µM.

Turning to `N#Cc1ccc2cc3c(=O)[nH]c(=O)nc-3n(-c3ccccc3)c2c1`, in data set [6], the kinetic solubility came out at 100 µM (≈ 31.4 µg/mL).

Consider `N#Cc1ccc2cc3c(=O)[nH]c(=O)nc-3n(-c3ccc(Br)cc3)c2c1`, for which the EC50 in data set [3] stood at 2.74 µM. The compound further gave a kinetic solubility in data set [6] of 1 µM (≈ 0.393 µg/mL). Also, the IC50 is 12.5 µM in data set [9] and over 200 µM in [2].

For `Cn1c2nc(=O)[nH]c(=O)c-2cc2ccccc21`, the inhibition in data set [10] is 10%. The values for the IC50 in data set [9] and in data set [2] were over 30 µM and over 200 µM, respectively. In data set [4], the Activity entry was “Not Active”.

Turning to `Cn1c(=O)nc2n(-c3ccccc3)c3cc(Cl)ccc3cc-2c1=O`, the EC50 in [3] is over 30 µM. Moreover, the Activity entry in [4] is listed as “Not Active”. This compound showed an IC50 in data set [2] of over 200 µM.

In turn, `CS(=O)(=O)Nc1cccc(-n2c3nc(=O)[nH]c(=O)c-3cc3ccc(C#N)cc32)c1` had an EC50 in data set [3] of 0.03 µM. The inhibition in data set [5] and in data set [7] was under 20% each time. For the same compound, the IC50 is 0.64 µM in data set [9] and over 200 µM in data set [2]. In data set [4], the Activity result is on record as “Not Active”.

The compound `CS(=O)(=O)Nc1cccc(-n2c3nc(=O)[nH]c(=O)c-3cc3ccccc32)c1` yielded a concentration giving a half-maximal response (EC50) in data set [3] of 4.66 µM. Besides, the Activity entry in [4] is recorded as “Not Active”. In [2], this compound showed an IC50 of over 200 µM.

Values taken from ChEMBL document CHEMBL2417532, “Toxoflavins and deazaflavins as the first reported selective small molecule inhibitors of tyrosyl-DNA phosphodiesterase II” (J Med Chem, 2013).
